# Reference: ChEMBL document CHEMBL3351588, “Design, synthesis and biological evaluation of N-alkyl or aryl substituted isoindigo derivatives as potential dual cyclin-dependent kinase 2 (CDK2)/glycogen synthase kinase 3β (GSK-3β) phosphorylation inhibitors” (Eur J Med Chem, 2014)
# Experiments:
# K562 [1] = experiment: Cytotoxicity against human K562 cells after 48 hrs by SRB assay; format: functional, cell-based; conditions: K562, 48 h
# Outline: (§1)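 Cells seeded at 5 × 10³ per well and allowed to attach for 12 h, then exposed to a range of drug concentrations in their own medium for 48 h. Fixed with ice-cold TCA for 1 h at 4 °C, washed, then stained with 0.4% SRB for 30 min at room temperature. IC50 is the mean of three independent experiments.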
# [2] = Cytotoxicity against human HCT116 cells after 48 hrs by SRB assay; format: functional, cell-based; conditions: HCT-116, 48 h; outline: as §1
# MGC-803 = experiment: Cytotoxicity against human MGC803 cells after 48 hrs by SRB assay; format: functional, cell-based; conditions: MGC-803, 48 h; outline: as §1
# L1210 = experiment: Cytotoxicity against mouse L1210 cells after 48 hrs by SRB assay; format: functional, cell-based; conditions: L1210, 48 h; outline: as §1
# A549 = experiment: Cytotoxicity against human A549 cells after 48 hrs by SRB assay; format: functional, cell-based; conditions: A549, 48 h; outline: as §1
# HeLa = experiment: Cytotoxicity against human HeLa cells after 48 hrs by SRB assay; format: functional, cell-based; outline: as §1
# [3] = Cytotoxicity against human VEC cells after 48 hrs by SRB assay; format: cell-based; outline: as §1
# K562 [4] = experiment: Induction of cell cycle arrest in human K562 cells assessed as accumulation at G0/G1 phase at 10 uM after 24 hrs by propidium iodide staining based flow cytometry (reference value: 36.14%); format: functional
# K562 [5] = experiment: Induction of cell cycle arrest in human K562 cells assessed as accumulation at G2/M phase at 10 uM after 24 hrs by propidium iodide staining based flow cytometry (reference value: 18.96%); format: functional
# K562 [6] = experiment: Induction of cell cycle arrest in human K562 cells assessed as accumulation at S phase at 10 uM after 24 hrs by propidium iodide staining based flow cytometry (reference value: 44.90%); format: functional
SMILES,IC50 (K562 [1]) [µM],IC50 [2] [µM],IC50 (MGC-803) [µM],IC50 (L1210) [µM],IC50 (A549) [µM],IC50 (HeLa) [µM],IC50 [3] [µM],Activity (K562 [4]) [%],Activity (K562 [5]) [%],Activity (K562 [6]) [%]
O=C1Nc2ccccc2/C1=C1\C(=O)N(CCc2ccccc2)c2ccccc21,17.1,85.2,> 200,158,85.4,> 200,184,–,–,–
O=C1Nc2ccccc2/C1=C1\C(=O)N(c2ccc(F)cc2)c2ccccc21,> 200,40.1,108,> 200,22.6,> 200,93.5,–,–,–
CCN1C(=O)/C(=C2/C(=O)Nc3ccccc32)c2ccccc21,> 200,51,67.2,47.5,61,194,73,–,–,–
CN1C(=O)/C(=C2/C(=O)Nc3ccccc32)c2ccccc21 [MEISOINDIGO],23.3,27,128,167,57.3,15.7,122,32.25,10.25,57.5
CC(C)N1C(=O)/C(=C2/C(=O)Nc3ccccc32)c2ccccc21,> 200,149,176,> 200,183,> 200,> 200,–,–,–
CC(=O)N1C(=O)/C(=C2/C(=O)N(C(C)=O)c3ccccc32)c2ccccc21,> 200,> 200,> 200,> 200,> 200,> 200,> 200,–,–,–
CCCCN1C(=O)/C(=C2/C(=O)Nc3ccccc32)c2ccccc21,114,34.2,87.9,75.4,30.2,80.7,58.1,–,–,–
CC(C)CN1C(=O)/C(=C2/C(=O)Nc3ccccc32)c2ccccc21,74.4,62.2,> 200,73.8,52.8,> 200,97.4,–,–,–
